Reference: ChEMBL document CHEMBL1133541, “Conformationally constrained butyrophenones with affinity for dopamine (D(1), D(2), D(4)) and serotonin (5-HT(2A), 5-HT(2B), 5-HT(2C)) receptors: synthesis of aminomethylbenzo[b]furanones and their evaluation as antipsychotics” (J Med Chem, 2000)

How the values were obtained:
[1] = target: T1, 5-hydroxytryptamine receptor 2A (Rattus norvegicus, UniProt P14842); assay: In vitro affinity against serotonin 5-hydroxytryptamine 2A receptor
[2] = target: T2, 5-hydroxytryptamine receptor 2B (Rattus norvegicus, UniProt P30994); assay: Compound was evaluated for antagonism against serotonin (5-hydroxytryptamine 2B receptor ) receptor; type: functional; conditions: read-out: pA2 (converted)
T2 sequence (P30994 whole entry): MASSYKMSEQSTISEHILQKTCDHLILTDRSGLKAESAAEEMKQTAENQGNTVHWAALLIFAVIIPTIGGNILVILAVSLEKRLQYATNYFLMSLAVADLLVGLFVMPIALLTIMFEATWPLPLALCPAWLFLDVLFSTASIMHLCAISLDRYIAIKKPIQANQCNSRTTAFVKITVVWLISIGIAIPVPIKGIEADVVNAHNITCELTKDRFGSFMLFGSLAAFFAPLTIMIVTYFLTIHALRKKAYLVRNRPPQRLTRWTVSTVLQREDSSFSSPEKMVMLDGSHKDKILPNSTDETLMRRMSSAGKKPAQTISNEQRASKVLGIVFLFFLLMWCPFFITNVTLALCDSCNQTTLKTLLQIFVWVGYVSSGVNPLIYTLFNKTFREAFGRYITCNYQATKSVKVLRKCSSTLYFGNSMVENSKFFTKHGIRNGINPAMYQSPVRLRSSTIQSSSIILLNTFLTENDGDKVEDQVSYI
Summary of the method: (§1)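 Rat stomach fundus strips in modified Krebs solution, 37 °C, carbogen-aerated organ baths; serotonin cumulative concentration-response curves (0.01 nM-10 µM), runs alternating with and without antagonist, 60 min rest between. Antagonism expressed as pA2 (-log antagonist concentration maintaining response when agonist doubled); 3-4 replicate experiments.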

[3] = In vitro affinity against Dopamine receptor D4; design: species or system Bos taurus
[4] = target: T1, 5-hydroxytryptamine receptor 2A; assay: In vitro affinity against serotonin ( 5-hydroxytryptamine 2A receptor ) receptor
Summary of the method: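 Rat frontal cortex membranes (male Sprague-Dawley), preincubated 37 °C 15 min to remove endogenous 5-HT, in Tris-HCl pH 8.07 with 4 mM CaCl2 and 0.1% ascorbic acid. [3H]ketanserin competition in triplicate, 1 µM methysergide masking as required, 30 min at 37 °C; filtration on PEI-soaked GF/C, scintillation counting; two replicate experiments.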

[5] = target: T3, 5-hydroxytryptamine receptor 2C (Homo sapiens) (UniProt P28335); conditions: Bos taurus; 10e-6 M
T3 sequence (whole entry): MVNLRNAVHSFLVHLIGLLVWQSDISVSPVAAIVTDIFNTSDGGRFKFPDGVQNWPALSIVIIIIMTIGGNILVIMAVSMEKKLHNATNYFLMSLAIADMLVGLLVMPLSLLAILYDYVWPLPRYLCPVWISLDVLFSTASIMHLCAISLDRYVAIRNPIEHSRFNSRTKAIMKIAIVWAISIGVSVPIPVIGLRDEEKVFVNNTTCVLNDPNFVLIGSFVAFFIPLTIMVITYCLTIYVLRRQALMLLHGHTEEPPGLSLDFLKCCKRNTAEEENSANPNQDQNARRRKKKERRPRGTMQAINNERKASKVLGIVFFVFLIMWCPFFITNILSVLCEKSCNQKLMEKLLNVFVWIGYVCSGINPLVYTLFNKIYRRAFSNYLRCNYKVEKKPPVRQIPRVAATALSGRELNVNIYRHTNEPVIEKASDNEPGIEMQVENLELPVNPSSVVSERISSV

D(1A) dopamine receptor = D(1A) dopamine receptor (Rattus norvegicus, UniProt P18901); assay: In vitro affinity against Dopamine receptor D1
D(1A) dopamine receptor, sequence (P18901 whole entry): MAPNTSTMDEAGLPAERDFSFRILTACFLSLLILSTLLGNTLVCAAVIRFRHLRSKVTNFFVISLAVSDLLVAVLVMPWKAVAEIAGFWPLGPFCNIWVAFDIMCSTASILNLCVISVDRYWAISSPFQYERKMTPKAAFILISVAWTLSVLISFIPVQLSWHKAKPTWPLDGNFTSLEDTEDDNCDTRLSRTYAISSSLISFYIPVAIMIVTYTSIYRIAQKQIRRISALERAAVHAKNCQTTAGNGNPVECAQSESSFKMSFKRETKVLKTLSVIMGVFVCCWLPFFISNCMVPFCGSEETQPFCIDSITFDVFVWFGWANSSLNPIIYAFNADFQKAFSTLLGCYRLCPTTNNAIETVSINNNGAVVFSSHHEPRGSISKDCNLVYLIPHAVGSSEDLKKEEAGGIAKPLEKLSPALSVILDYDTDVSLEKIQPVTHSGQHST

Mus musculus [6] = assay: Antipsychotic activity was determined in mice or rat within 20-30 min of administration
[7] = target: T2, 5-hydroxytryptamine receptor 2B; assay: Compound was evaluated for antagonism against serotonin (5-hydroxytryptamine 2B) receptor; type: functional; conditions: read-out: pA2 (converted); summary of the method: as §1
Mus musculus [8] = assay: Effective dose administered in apomorphine induced climbing test in mice (in vivo); Value ranges from 0.8-1.44; type: functional
Mus musculus [9] = assay: Effective dose administered in catalepsy test in mice (in vivo); type: functional
Summary of the method: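 Mice (n = 6-12) tested 30 min after dosing: forepaws on one horizontal wire, hindpaws on another 6 cm away and 2 cm lower. Posture held over 30 s counted as catalepsy; ED50 by Litchfield-Wilcoxon method.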

Mus musculus [10] = assay: Effective dose administered in apomorphine induced climbing test in mice (in vivo); type: functional
[11] = target: T3, 5-hydroxytryptamine receptor 2C (Homo sapiens); conditions: Bos taurus; 10e-6 M; remark: listed apart in the source

T1 sequence (P14842 whole entry): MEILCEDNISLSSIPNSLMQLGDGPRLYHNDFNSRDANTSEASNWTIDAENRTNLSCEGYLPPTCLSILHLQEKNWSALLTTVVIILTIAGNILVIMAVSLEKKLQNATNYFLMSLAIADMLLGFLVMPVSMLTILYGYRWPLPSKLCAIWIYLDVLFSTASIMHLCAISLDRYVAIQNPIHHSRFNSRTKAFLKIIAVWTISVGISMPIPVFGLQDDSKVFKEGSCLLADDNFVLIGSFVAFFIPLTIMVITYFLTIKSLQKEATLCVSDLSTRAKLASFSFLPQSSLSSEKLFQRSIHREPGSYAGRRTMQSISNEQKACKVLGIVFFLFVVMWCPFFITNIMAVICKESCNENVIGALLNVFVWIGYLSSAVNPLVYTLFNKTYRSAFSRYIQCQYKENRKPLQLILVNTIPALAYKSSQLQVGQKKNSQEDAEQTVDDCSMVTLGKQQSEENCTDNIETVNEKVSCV

Structure (SMILES) | Ki [1] [nM] | Kb [2] [nM] | Log Ki [3] | further results
O=C1CC(CN2CCN(c3ccccn3)CC2)Cc2occc21 (stereo not given) | 8320 | 3470 | – | –
CN1CCN(C2=Nc3cc(Cl)ccc3Nc3ccccc32)CC1 [CLOZAPINE] | – | – | -7.42 | –
O=C1CC(CN2CCN(c3ncccn3)CC2)Cc2occc21 (stereo not given) | > 100000 | 1820 | – | –
O=C1CC(CN2CCN(c3ccccc3)CC2)Cc2occc21 (stereo not given) | – | > 100000 | – | Ki [4]: 21.9 nM
O=C(CCCN1CCN(CC2CC(=O)c3ccoc3C2)CC1)c1ccc(F)cc1 (stereo not given) | 955 | 437 | – | Inhibition [5]: 3.7%
O=C(CCCN1CCC(O)(c2ccc(Cl)cc2)CC1)c1ccc(F)cc1 [HALOPERIDOL] | – | – | -8.2 | –
COc1ccccc1N1CCN(CC2CC(=O)c3ccoc3C2)CC1 (stereo not given) | 2290 | 646 | – | –
O=C1CC(CN2CCC(C(=O)c3ccc(F)cc3)CC2)Cc2occc21 (stereo not given) | – | – | -7.04 | Ki (D(1A) dopamine receptor): 195 nM; Ki [4]: 51.3 nM; ED50 (Mus musculus [6]): 1.21 mg/kg; Kb [7]: 195 nM; ED50 (Mus musculus [8]): 0.95 mg/kg; ED50 (Mus musculus [9]): 3.44 mg/kg
O=C1CC(CN2CCC(c3noc4cc(F)ccc34)CC2)Cc2occc21 (stereo not given) | 10.7 | 245 | -7.68 | Ki (D(1A) dopamine receptor): 28.8 nM; ED50 (Mus musculus [6]): 0.48 mg/kg; ED50 (Mus musculus [10]): 0.34 mg/kg; ED50 (Mus musculus [9]): 3.84 mg/kg
O=C(CCCCN1CCN(CC2CC(=O)c3ccoc3C2)CC1)c1ccc(F)cc1 (stereo not given) | 1260 | 589 | – | Inhibition [11]: 44.3%
